Test results as given in ChEMBL document CHEMBL1152489, “Synthesis and biological evaluation of a novel series of 1,5-benzothiazepine derivatives as potential antimicrobial agents” (2009).
Activity calls are given as the source filed them. The calls are words filed in the database; no cut-off is given here.

How the values were obtained:
[1] = test system: Candida albicans; experiment: Antifungal activity against Candida albicans ATCC 10231 at 200 ug/disk after 24 hrs by disk diffusion method; type: functional; settings: for zone of inhibition at 200 µg/disc: ATCC 10231, 24 h, read-out: IZ
Outline: (§1)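 Disk diffusion on media seeded with the organism. Sterile paper discs (6 mm) carried test compound dissolved in DMSO at 12.5, 50, 100 or 200 µg/disc. DMSO-only discs served as controls. Plates were incubated 24 h at 37 °C. The read-out is the growth-inhibition zone diameter in mm, averaged over three trials (±1 mm).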

[2] = test system: Candida albicans; experiment: Antifungal activity against Candida albicans ATCC 10231 at 100 ug/disk after 24 hrs by disk diffusion method; type: functional; settings: for zone of inhibition at 100 µg/disc: ATCC 10231, 24 h, read-out: IZ; outline: as §1
[3] = test system: Candida albicans; experiment: Antifungal activity against Candida albicans ATCC 10231 at 50 ug/disk after 24 hrs by disk diffusion method; type: functional; settings: for zone of inhibition at 50 µg/disc: ATCC 10231, 24 h, read-out: IZ; outline: as §1
[4] = test system: Staphylococcus aureus; experiment: Antibacterial activity against Staphylococcus aureus ATCC 25923 at 200 ug/disk after 24 hrs by disk diffusion method; type: functional; settings: for zone of inhibition at 200 µg/disc: ATCC 25923, 24 h, read-out: IZ; outline: as §1
[5] = test system: Staphylococcus aureus; experiment: Antibacterial activity against Staphylococcus aureus ATCC 25923 at 100 ug/disk after 24 hrs by disk diffusion method; type: functional; settings: for zone of inhibition at 100 µg/disc: ATCC 25923, 24 h, read-out: IZ; outline: as §1
[6] = test system: Staphylococcus aureus; experiment: Antibacterial activity against Staphylococcus aureus ATCC 25923 at 50 ug/disk after 24 hrs by disk diffusion method; type: functional; settings: for zone of inhibition at 50 µg/disc: ATCC 25923, 24 h, read-out: IZ; outline: as §1
[7] = test system: Staphylococcus epidermidis; experiment: Antibacterial activity against Staphylococcus epidermidis ATCC 26069 at 200 ug/disk after 24 hrs by disk diffusion method; type: functional; settings: for zone of inhibition at 200 µg/disc: ATCC 26069, 24 h, read-out: IZ; outline: as §1
[8] = test system: Staphylococcus epidermidis; experiment: Antibacterial activity against Staphylococcus epidermidis ATCC 26069 at 100 ug/disk after 24 hrs by disk diffusion method; type: functional; settings: for zone of inhibition at 100 µg/disc: ATCC 26069, 24 h, read-out: IZ; outline: as §1
[9] = test system: Staphylococcus epidermidis; experiment: Antibacterial activity against Staphylococcus epidermidis ATCC 26069 at 50 ug/disk after 24 hrs by disk diffusion method; type: functional; settings: for zone of inhibition at 50 µg/disc: ATCC 26069, 24 h, read-out: IZ; outline: as §1
[10] = test system: Escherichia coli; experiment: Antibacterial activity against Escherichia coli ATCC 44752 at 200 ug/disk after 24 hrs by disk diffusion method; type: functional, organism-based; outline: as §1
[11] = test system: Escherichia coli; experiment: Antibacterial activity against Escherichia coli ATCC 44752 at 100 ug/disk after 24 hrs by disk diffusion method; type: functional, organism-based; outline: as §1
[12] = test system: Escherichia coli; experiment: Antibacterial activity against Escherichia coli ATCC 44752 at 50 ug/disk after 24 hrs by disk diffusion method; type: functional, organism-based; outline: as §1
[13] = test system: Candida albicans; experiment: Antifungal activity against Candida albicans ATCC 10231 after 24 hrs by disk diffusion method; type: functional, organism-based; outline: as §1
[14] = test system: Staphylococcus aureus; experiment: Antibacterial activity against Staphylococcus aureus ATCC 25923 after 24 hrs by disk diffusion method; type: functional, organism-based; outline: as §1
[15] = test system: Staphylococcus epidermidis; experiment: Antibacterial activity against Staphylococcus epidermidis ATCC 26069 after 24 hrs by disk diffusion method; type: functional, organism-based; outline: as §1
[16] = test system: Candida albicans; experiment: Antifungal activity against Candida albicans ATCC 10231 at <12.5 ug/disk after 24 hrs by disk diffusion method; type: functional, organism-based; outline: as §1
[17] = test system: Staphylococcus aureus; experiment: Antibacterial activity against Staphylococcus aureus ATCC 25923 at <12.5 ug/disk after 24 hrs by disk diffusion method; type: functional, organism-based; outline: as §1
[18] = test system: Staphylococcus epidermidis; experiment: Antibacterial activity against Staphylococcus epidermidis ATCC 26069 at <12.5 ug/disk after 24 hrs by disk diffusion method; type: functional, organism-based; outline: as §1
[19] = test system: Staphylococcus aureus; experiment: Antibacterial activity against Staphylococcus aureus ATCC 25923 at 30 ug/disk after 24 hrs by disk diffusion method; type: functional; settings: ATCC 25923, 24 h, read-out: IZ
Outline: (§2)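 Disc diffusion: sterile 6 mm paper discs impregnated with compound dissolved in DMSO, placed on the surface of medium inoculated with the microorganism; DMSO-only discs served as controls. Plates were incubated at 37 °C for 24 h. Growth-inhibition zone diameter (mm) was read and averaged over three trials.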

[20] = test system: Staphylococcus epidermidis; experiment: Antibacterial activity against Staphylococcus epidermidis ATCC 26069 at 30 ug/disk after 24 hrs by disk diffusion method; type: functional; settings: ATCC 26069, 24 h, read-out: IZ; outline: as §2
[21] = test system: Escherichia coli; experiment: Antibacterial activity against Escherichia coli ATCC 44752 at 30 ug/disk after 24 hrs by disk diffusion method; type: functional; settings: ATCC 44752, 24 h, read-out: IZ; outline: as §2
[22] = test system: Candida albicans; experiment: Antifungal activity against Candida albicans ATCC 10231 at 25 ug/disk after 24 hrs by disk diffusion method; type: functional; settings: ATCC 10231, 24 h, read-out: IZ; outline: as §2

SMILES: CC(=O)C1=C(C)Nc2ccccc2SC1c1ccc(Cl)cc1 (stereo unspecified)
- zone of inhibition at 200 µg/disc [1]: 24 mm
- zone of inhibition at 100 µg/disc [2]: 21 mm
- zone of inhibition at 50 µg/disc [3]: 18 mm
- zone of inhibition at 200 µg/disc [4]: 15 mm
- zone of inhibition at 100 µg/disc [5]: 14 mm
- zone of inhibition at 50 µg/disc [6]: 12 mm
- zone of inhibition at 200 µg/disc [7]: 19 mm
- zone of inhibition at 100 µg/disc [8]: 17 mm
- zone of inhibition at 50 µg/disc [9]: 17 mm
- inhibition zone (IZ) [10]: inactive
- inhibition zone (IZ) [11]: inactive
- inhibition zone (IZ) [12]: inactive
- Activity [13]: Dose-dependent effect
- Activity [14]: Dose-dependent effect
- Activity [15]: Dose-dependent effect
- Activity [16]: inactive
- Activity [17]: inactive
- Activity [18]: inactive

SMILES: CN[C@H](CC(C)C)C(=O)N[C@H]1C(=O)N[C@@H](CC(N)=O)C(=O)N[C@H]2C(=O)N[C@H]3C(=O)N[C@H](C(=O)N[C@H](C(=O)O)c4cc(O)cc(O)c4-c4cc3ccc4O)[C@H](O)c3ccc(c(Cl)c3)Oc3cc2cc(c3O[C@@H]2O[C@H](CO)[C@@H](O)[C@H](O)[C@H]2O[C@H]2C[C@](C)(N)[C@H](O)[C@H](C)O2)Oc2ccc(cc2Cl)[C@H]1O [VANCOMYCIN]
- zone of inhibition at 30 µg/disc [19]: 18 mm
- zone of inhibition at 30 µg/disc [20]: 18 mm
- zone of inhibition at 30 µg/disc [21]: 8 mm

SMILES: CCOC(=O)C1C(C)=Nc2ccccc2SC1c1ccc(O)cc1 (stereo unspecified)
- zone of inhibition at 200 µg/disc [1]: 30 mm
- zone of inhibition at 100 µg/disc [2]: 24 mm
- zone of inhibition at 50 µg/disc [3]: 14 mm
- zone of inhibition at 200 µg/disc [4]: 18 mm
- zone of inhibition at 100 µg/disc [5]: 15 mm
- zone of inhibition at 50 µg/disc [6]: 7 mm
- zone of inhibition at 200 µg/disc [7]: 20 mm
- zone of inhibition at 100 µg/disc [8]: 16 mm
- zone of inhibition at 50 µg/disc [9]: 10 mm
- inhibition zone (IZ) [10]: inactive
- inhibition zone (IZ) [11]: inactive
- inhibition zone (IZ) [12]: inactive
- Activity [13]: Dose-dependent effect
- Activity [14]: Dose-dependent effect
- Activity [15]: Dose-dependent effect
- Activity [16]: inactive
- Activity [17]: inactive
- Activity [18]: inactive

SMILES: OC(Cn1cncn1)(Cn1cncn1)c1ccc(F)cc1F [FLUCONAZOLE]
- zone of inhibition at 25 µg/disc [22]: 23 mm

SMILES: CC(=O)C1=C(C)Nc2ccccc2SC1c1ccc(C)cc1 (stereo unspecified)
- zone of inhibition at 200 µg/disc [1]: 23 mm
- zone of inhibition at 100 µg/disc [2]: 16 mm
- zone of inhibition at 50 µg/disc [3]: 16 mm
- zone of inhibition at 200 µg/disc [4]: 10 mm
- zone of inhibition at 100 µg/disc [5]: 9 mm
- zone of inhibition at 50 µg/disc [6]: 7 mm
- zone of inhibition at 200 µg/disc [7]: 7 mm
- zone of inhibition at 100 µg/disc [8]: 7 mm
- zone of inhibition at 50 µg/disc [9]: 7 mm
- inhibition zone (IZ) [10]: inactive
- inhibition zone (IZ) [11]: inactive
- inhibition zone (IZ) [12]: inactive

SMILES: CC(=O)C1=C(C)Nc2ccccc2SC1c1ccc(Cl)cc1Cl (stereo unspecified)
- zone of inhibition at 200 µg/disc [1]: 14 mm
- zone of inhibition at 100 µg/disc [2]: 10 mm
- zone of inhibition at 50 µg/disc [3]: 9 mm
- zone of inhibition at 200 µg/disc [4]: 10 mm
- zone of inhibition at 100 µg/disc [5]: 7 mm
- zone of inhibition at 50 µg/disc [6]: 7 mm
- zone of inhibition at 200 µg/disc [7]: 11 mm
- zone of inhibition at 100 µg/disc [8]: 8 mm
- zone of inhibition at 50 µg/disc [9]: 7 mm
- inhibition zone (IZ) [10]: inactive
- inhibition zone (IZ) [11]: inactive
- inhibition zone (IZ) [12]: inactive

SMILES: CCOC(=O)C1=C(C)Nc2ccccc2SC1c1ccc(C)cc1 (stereo unspecified)
- inhibition zone (IZ) [1]: inactive
- inhibition zone (IZ) [2]: inactive
- inhibition zone (IZ) [3]: inactive
- inhibition zone (IZ) [4]: inactive
- inhibition zone (IZ) [5]: inactive
- inhibition zone (IZ) [6]: inactive
- inhibition zone (IZ) [7]: inactive
- inhibition zone (IZ) [8]: inactive
- inhibition zone (IZ) [9]: inactive
- inhibition zone (IZ) [10]: inactive
- inhibition zone (IZ) [11]: inactive
- inhibition zone (IZ) [12]: inactive
